Only some compounds are listed: those with a hit (about 12% of all), similar ones and a draw of the others.
MT stabilize HCS – microtubule stabilization, imaging screen. HeLa tubulin immunostaining HCS, 24 h; share of cells brighter than vehicle mean+2SD. % tubulin-high responders, % at 10 µM. 200,000 compounds, 0.83% hits. AID 2205;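 active = plate Z-score above 3 for both tubulin-high and condensed-nucleus cell shares, with cell loss under 80%, at 10 µM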;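 also: anti alpha tubulin signal scored within the nucleus-defined area of each cell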
b-catenin transl – alters nuclear translocation of beta-catenin in HeLa cells; immunofluorescence imaging; 190,000 compounds, 0.3% hits; nuclear translocation activity, % at 5 µM;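 active = nuclear translocation activity above 50% at 5 µM, with a well cell count of 50 or more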;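 also: per-cell ratio of nuclear to cytoplasmic median beta-catenin stain intensity; plate controls were DMSO negative control for no effect and GSK-3 inhibitor IX positive control for full effect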
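test system = HeLa cells, endogenous beta-catenin | dosing = single 5 µM dose plus 0.02–20 µM confirmation series | times = compound treatment 24 h, 37°C, 5% CO2 | technique = beta-catenin immunofluorescence imaging with DAPI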
Dynein transport – blocks dynein driven cargo transport along microtubules. z-score, hits read low. AID 1381. 220,000 compounds, 0.47% hits. 3617.4 mouse cells, GR-EGFP nuclear translocation imaging; test concentration mostly 20 µM; stimulated with dexamethasone, 1 µM; stronger effect = lower value;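 active = plate z-score of nuclear minus cytoplasmic receptor signal below a set negative limit, without overly bright fluorescence or cell loss, cut at about -3.5 in these data, passing the limit was not always enough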;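 also: z-score of nuclear minus cytoplasmic ring GR-EGFP intensity difference per well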
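Schedule: 48 h induction, then 1 h compound, then 30 min agonist, 37 °C. Buffer or medium: tetracycline-free induction medium containing charcoal-stripped FBS. Reagent: 1.0 µM final dexamethasone stimulus. Evaluation: nuclear versus cytoplasmic GR-EGFP signal, averaged per well. Signal: high-content fluorescence imaging after fixation.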
Lmaj promast – Leishmania major promastigote growth inhibition | Leishmania major promastigotes, resazurin fluorescence viability | inhibition, % at 10 µM | 200,000 compounds, 9% hits | AID 1063; in the data active = inhibition above about 50%;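 also: promastigotes grown with compound for 44 hours at 28 °C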
Autophagy HCS – alters autophagy in cells. MEF GFP-LC3 puncta imaging; test concentration mostly 10 µM. calls only at 10 µM (by protocol). 190,000 compounds, 0.98% hits. AID 463193;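 active = percentage of spot-positive cells more than 3 SD above its plate mean, without a fluorescence outlier flag or 80% toxicity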;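 also: spot-positive cell cutoff set from DMSO-treated cells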
CHOP inh – inhibitors of CHOP induction in ER stress response; CHO-K1 CHOP-promoter luciferase, tunicamycin-induced, 15-18 h; inhibition, % at 10 µM; 220,000 compounds, 3.8% hits;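 active = compounds that reduced the stress-induced luciferase reporter signal by more than about 70% of percent inhibition, limit read from the data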;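 also: 0% = tunicamycin plus vehicle and 100% = wells without tunicamycin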
* marks the source's active call; other numbers are inactive results.

Screening CC(=O)Nc1ccc(CN2CCN(CCc3ccccc3)C(CCO)C2)cc1 (centres undefined) returned MT stabilize HCS 4.4, b-catenin transl 0.6, Dynein transport -0.371, Lmaj promast 2.5, Autophagy HCS inactive and CHOP inh -0.8.
For Cc1sc2ncnc(NCCCN3CCCC3=O)c2c1C the results were MT stabilize HCS 3.5, b-catenin transl 0.0, Dynein transport 0.385, Lmaj promast -4.5, Autophagy HCS inactive and CHOP inh 3.0.
`COc1cc(/C=N/N=C(/N)c2nonc2N)cc(Br)c1OCc1cccc(C)c1` gave MT stabilize HCS 1.4, b-catenin transl -0.4, Dynein transport -0.384, Lmaj promast 40.9, Autophagy HCS inactive and CHOP inh 71.4*.
COc1ccc(/C=N/NC(=O)c2nn(-c3ccc(C)c(C)c3)c(=O)c3ccccc23)cc1 was read as MT stabilize HCS 1.1, b-catenin transl -1.6, Dynein transport 1.53, Lmaj promast 27.6, Autophagy HCS inactive and CHOP inh 22.0.
For COc1cccc(NC(=O)Cc2cccs2)c1 the results were MT stabilize HCS 3.1, b-catenin transl -3.5, Dynein transport -1.29, Lmaj promast -6.5, Autophagy HCS inactive and CHOP inh 1.3.
CCOC(=O)N1CCN(S(=O)(=O)c2cccs2)CC1 was read as MT stabilize HCS 3.5, Dynein transport -0.0713, Lmaj promast -6.6, Autophagy HCS inactive and CHOP inh 7.8.
Screening Cc1ccc(NC(=O)c2cccc(S(=O)(=O)N(C)c3ccccc3)c2)cc1S(=O)(=O)N1CCOCC1 returned MT stabilize HCS 1.9, b-catenin transl 1.2, Dynein transport -0.176, Lmaj promast 98.3*, Autophagy HCS inactive and CHOP inh 42.9.
Cc1c(NC(=O)CSc2nnc3sc4ccccc4n23)c(=O)n(-c2ccccc2)n1C was read as MT stabilize HCS 2.5, b-catenin transl -1.0, Dynein transport -0.399, Lmaj promast 0.2, Autophagy HCS inactive and CHOP inh 34.1.
For COc1ccc(-c2cc(C(=O)N/N=C/c3ccc(OC)c(COCC(F)(F)C(F)F)c3)c3ccccc3n2)c(OC)c1 the results were MT stabilize HCS 2.5, b-catenin transl -1.2, Dynein transport -1.3, Lmaj promast 48.5, Autophagy HCS inactive and CHOP inh 24.1.
Screening CCN1c2ccccc2NC2C1C(C(C)=O)C(=O)N2c1ccc(Cl)cc1 (centres undefined) returned MT stabilize HCS 3.4, b-catenin transl -3.3, Dynein transport -1.11, Lmaj promast 35.4, Autophagy HCS active and CHOP inh -12.3.
Screening CC1CCN(S(=O)(=O)c2ccc(NC(=O)CN3CCOCC3)cc2)CC1 returned MT stabilize HCS 1.4, b-catenin transl 0.3, Dynein transport 1.29, Lmaj promast -1.8, Autophagy HCS inactive and CHOP inh 6.3.
`Cc1cc(NS(=O)(=O)c2ccc(NC(=S)NC(=O)c3ccccc3)cc2)no1` gave MT stabilize HCS 2.5, b-catenin transl -0.2, Dynein transport 0.879, Lmaj promast 65.7*, Autophagy HCS inactive and CHOP inh 2.4.
CCc1cc(C(=O)Cc2cnn(-c3ccccc3)c2)c(O)cc1O was read as MT stabilize HCS 3.4, b-catenin transl -3.7, Dynein transport -0.433, Lmaj promast 0.4, Autophagy HCS inactive and CHOP inh 77.5*.
COc1cc2cc(CN(Cc3cccs3)C(=S)Nc3cccc(C)c3)c(=O)[nH]c2cc1OC was read as MT stabilize HCS 2.5, b-catenin transl -0.8, Dynein transport -0.629, Lmaj promast 88.1*, Autophagy HCS inactive and CHOP inh 17.6.
Oc1ccc(-c2csc(-c3ccccc3)n2)cc1O was read as MT stabilize HCS 12.4, b-catenin transl 27.7, Dynein transport -1.18, Lmaj promast 58.7*, Autophagy HCS inactive and CHOP inh -92.3.
Screening CCCCCCn1c(COc2ccccc2F)nnc1SCC(=O)N1c2ccccc2NC(=O)C1(C)C returned MT stabilize HCS 2.7, b-catenin transl -0.4, Dynein transport -0.146, Lmaj promast 55.1*, Autophagy HCS inactive and CHOP inh 47.3.
Cc1cc(OCCN2CCCCCC2)ccc1[N+](=O)[O-] was read as MT stabilize HCS 6.9, b-catenin transl -1.7, Dynein transport -0.288, Lmaj promast 91.5*, Autophagy HCS inactive and CHOP inh -8.0.
For COC(=O)CSc1nc2ccccn2c(=O)c1C=O the results were MT stabilize HCS 1.1, b-catenin transl -2.5, Dynein transport 0.0405, Lmaj promast -6.7, Autophagy HCS inactive and CHOP inh 2.8.
For COc1ccccc1NC(=O)C1=C(C)NC(SCC(=O)c2ccc(C)cc2)=C(C#N)C1c1ccco1 (centres undefined) the results were MT stabilize HCS 1.8, b-catenin transl 0.6, Dynein transport -0.697, Lmaj promast 15.1, Autophagy HCS active and CHOP inh 7.1.
`CCCOc1ccc(-c2nc(C#N)c(NCC3CCCO3)o2)cc1` (centres undefined) gave MT stabilize HCS 1.1, Dynein transport -0.298, Lmaj promast 92.1*, Autophagy HCS inactive and CHOP inh 58.2.
For COc1ccc(/C=C/c2nnc(NC(=O)COc3ccc(C)cc3)s2)cc1 the results were MT stabilize HCS 4.1, b-catenin transl 3.8, Dynein transport 1.4, Lmaj promast -0.9, Autophagy HCS inactive and CHOP inh -2.2.
Screening S=C(NCCN1CCOCC1)NC1CCCC1 returned MT stabilize HCS 3.2, b-catenin transl -7.6, Dynein transport -0.389, Lmaj promast -1.4, Autophagy HCS inactive and CHOP inh -2.7.
Cc1c(CNC2CCCC2)c(C(=O)O)c(C)n1Cc1ccccc1 was read as MT stabilize HCS 3.6, b-catenin transl 1.0, Dynein transport 2.33, Lmaj promast 6.6, Autophagy HCS inactive and CHOP inh -5.3.
Screening O=[N+]([O-])c1ccc(OCC(O)CN2CCN(c3ccccc3F)CC2)cc1 (centres undefined) returned MT stabilize HCS 2.3, b-catenin transl -2.5, Dynein transport -0.673, Lmaj promast -1.2, Autophagy HCS inactive and CHOP inh 17.6.
CN(C)C(=O)c1ccccc1-c1ccccc1 was read as MT stabilize HCS 3.8, b-catenin transl 1.0, Dynein transport 0.148, Lmaj promast -5.3, Autophagy HCS inactive and CHOP inh 2.6.
`CCOc1ccc(C(=O)Nc2nnc(C(C)C)s2)cc1OCC` gave MT stabilize HCS 2.8, Dynein transport -0.332, Lmaj promast 86.5*, Autophagy HCS inactive and CHOP inh -22.8.
`CC(=O)N(Cc1ccccc1)c1ccccc1C(=O)O` gave b-catenin transl 0.2, Dynein transport -0.642 and CHOP inh 7.4.
For COc1cc(CC(=O)NNC(=O)c2cc(C)oc2C)cc(OC)c1OC the results were MT stabilize HCS 4.4, b-catenin transl -1.0, Dynein transport -0.163, Lmaj promast -7.5, Autophagy HCS inactive and CHOP inh 19.9.

High-throughput results as filed in PubChem.
